CASP6 VEID inh: inhibitors of human caspase-6; inhibition, % at 12.5 µM; AID 686996; P55212; 0.53% of 350,000 active; purified caspase-6, Z-VEID-R110 cleavage fluorescence;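 active = mean inhibition across replicates at least about 35%, with every replicate also reaching that limit, limit read from the data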
Target sequence (P55212 24-179 limits assumed): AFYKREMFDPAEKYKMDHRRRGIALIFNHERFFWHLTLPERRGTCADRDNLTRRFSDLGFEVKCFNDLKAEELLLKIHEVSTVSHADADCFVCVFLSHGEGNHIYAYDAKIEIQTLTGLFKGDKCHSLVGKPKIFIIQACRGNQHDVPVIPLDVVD
Target sequence (P55212 194-293 limits assumed): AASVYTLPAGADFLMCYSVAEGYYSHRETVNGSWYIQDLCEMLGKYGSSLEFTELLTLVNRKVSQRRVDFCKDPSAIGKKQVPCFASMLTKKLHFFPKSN
UCH37 inh: human UCH37 deubiquitinating enzyme inhibition; 0.33% of 330,000 active; AID 588478; inhibition, % (no concentration beside the values); Q9Y5K5; purified proteasome/UCH37, Ub-AMC cleavage fluorescence;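 active = mean inhibition over replicate wells above about 20%, limit read from the data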
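System: Proteasome-associated human UCH37 deubiquitinase; Input: 0.15 nM proteasome in added enzyme buffer; Also added: Ub-AMC substrate from 1 µM stock; Incubation: 30 min compound-proteasome preincubation then 25 min substrate reaction, room temperature; Detection: fluorescence, ex 355 nm, em 460 nm; Read-out: % inhibition of Ub-AMC cleavage fluorescence; Benchmarks: no-proteasome and no-compound wells.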
NSD2 HMT inh: NSD2 (human) methyltransferase inhibition; inhibition, % at 12.5 µM; NSD2 peptide methylation, AlphaScreen, 120 min; 0.54% of 310,000 active; AID 743445; O96028; in the data active = inhibition above about 50%
FGF22 binding: shifts melting point of recombinant human FGF22 | Q9HCT0 | recombinant FGF22 thermal shift, SYPRO orange fluorescence; percent of sucrose octasulfate shift, DMSO zero | activity (Tm shift, normalised), % at 9.99 µM | 1.5% of 340,000 active | AID 651658;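 active = mean Tm shift, scaled 0 neutral to 100 positive control, at about 1.3% or above, every replicate too, limit read from the data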
Target sequence (Q9HCT0 whole entry, looked up): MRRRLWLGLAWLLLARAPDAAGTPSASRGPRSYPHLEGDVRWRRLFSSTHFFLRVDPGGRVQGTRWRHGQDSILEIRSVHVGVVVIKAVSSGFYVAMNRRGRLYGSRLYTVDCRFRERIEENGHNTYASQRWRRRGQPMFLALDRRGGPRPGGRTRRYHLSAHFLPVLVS
SIRT5 inh: blocks human SIRT5 desuccinylation of peptide; Q9NXA8; Purified SirT5, succinyl-peptide AMC, trypsin-coupled fluorescence; inhibition, % at 15 µM; 1.1% of 330,000 active; in the data active = inhibition above about 15%
Numbers stand for hits; 0 = inactive; - = not tested or not shown. Only some compounds are listed: those with a hit (about 2.6% of all), similar ones and a draw of the others.

SMILES	CASP6 VEID inh	UCH37 inh	NSD2 HMT inh	FGF22 binding	SIRT5 inh
COc1ccc(CC2(CO)CCN(Cc3ccc4nsnc4c3)CC2)cc1	0	0	0	43	0
CC1CC(C)CN(C(=O)COC(=O)C2CCN(S(=O)(=O)c3c(Cl)cccc3Cl)CC2)C1 (configuration not stated)	0	0	0	0	0
CNc1nc(-c2ccc(OC)cc2)c(-c2ccc(OC)cc2)s1	0	0	0	0	0
O=C(Nc1ccc([N+](=O)[O-])c(NC(=O)c2cccnc2)c1)c1cccnc1	0	0	0	0	0
Oc1ccc(/C=N/Nc2ccnc3cc(Cl)ccc23)cc1O	46.6	-	0	0	-
O=C(c1ccc(F)cc1)N1CC(=O)N2[C@H](C1)[C@H](c1ccc(C#CC3CC3)cc1)[C@@H]2CO	0	-	-	-	0
CC(C)NC(=O)N(C)C[C@H]1Oc2ccc(NC(=O)CCC(F)(F)F)cc2C(=O)N([C@@H](C)CO)C[C@H]1C	0	-	-	0	0
C[C@H](CO)N1C[C@H](C)[C@H](CN(C)C(=O)c2ccccc2)OCCCC[C@H](C)Oc2ccc(NC(=O)c3ccncc3)cc2C1=O	0	-	-	-	0
O=C(CCNS(=O)(=O)c1ccc(Br)s1)NC1CCCC1	0	0	-	-	20
CC(=O)N(Cc1cccc(F)c1)C[C@H]1[C@@H](c2ccccc2)[C@@H](CO)N1C(C)=O	0	-	-	-	28.1
C[C@H]1CCCCO[C@H](CN(C)Cc2ccc(C(F)(F)F)cc2)[C@@H](C)CN([C@@H](C)CO)C(=O)c2cc(NS(=O)(=O)c3ccc(F)cc3)ccc2O1	0	-	-	0	23
CCN1/C(=C\C(=S)Nc2ccccc2)Sc2ccccc21	0	0	0	44	0
C[C@@H]1CCCCO[C@H](CN(C)S(=O)(=O)c2ccc(Cl)cc2)[C@@H](C)CN([C@H](C)CO)C(=O)c2cc(NC(=O)Nc3ccc(F)cc3)ccc2O1	0	-	-	0	15.7
CCCn1c(SCC(=O)Nc2cc(Cl)ccc2Cl)n[nH]c1=O	0	0	0	43.1	0
COC(=O)[C@]12CCCCC=C1N(Cc1ccccc1)C(=O)[C@H](CC(=O)NCC13CC4CC(CC(C4)C1)C3)C2	54	-	-	0	0
C[C@@H]1CN([C@@H](C)CO)C(=O)Cc2cc(NC(=O)Cc3ccccc3)ccc2O[C@@H]1CN(C)Cc1ccc(C(=O)Nc2ccccc2N)cc1	-	-	-	0	-
CO[C@@H]1CN(C)C(=O)c2cc(NC(=O)Cc3ccccc3)ccc2OC[C@H](C)N(CC2CC2)C[C@H]1C	0	-	-	-	0
C[C@H]1CN([C@@H](C)CO)C(=O)c2cc(Br)cnc2O[C@@H]1CN(C)C(=O)c1ccccn1	0	-	-	0	0
COc1ccccc1NC(=O)N[C@@H]1CC[C@H](CCNS(=O)(=O)c2ccc(F)cc2)O[C@H]1CO	0	-	-	0	0
Nc1ccc(C(=O)Nc2ccc3nc(-c4ccncc4)[nH]c3c2)cc1	0	0	0	44.4	0
C[C@H]1CN([C@@H](C)CO)C(=O)c2cccc(NS(=O)(=O)c3ccc(F)cc3)c2O[C@H]1CN(C)S(C)(=O)=O	0	-	-	0	0
O=C1/C(=C\c2ccco2)SC(=S)N1C1CCS(=O)(=O)C1 (configuration not stated)	49	-	0	0	0
CCN(CC)c1ccc(S(=O)(=O)N2CCOCC2)cc1NC(=O)CN1CCN(Cc2ccccc2)CC1	0	0	0	0	29
Cc1ccc(C(=O)Nc2nnc(CC(=O)N/N=C/c3ccncc3)s2)cc1	0	-	0	44	0
CCNC(=S)N(Cc1cccs1)Cc1cc2cc(OCC)ccc2[nH]c1=O	-	0	0	-	-
SMILES	CASP6 VEID inh	UCH37 inh	NSD2 HMT inh	FGF22 binding	SIRT5 inh
C[C@@H]1CN([C@@H](C)CO)C(=O)c2cc(C3=CCCCC3)cnc2O[C@@H]1CN(C)C(=O)Cc1ccccc1	0	-	-	0	0
Cc1ccc(-c2c[n+](Cc3ccc(Cl)cc3)c3n2CCC3)cc1	0	0	0	0	40
COc1cc(CCc2ccccc2)c(C(=O)O)c(O)c1C/C=C(/C)CCC=C(C)C	0	0	-	0	32
O=C1/C(=C/c2ccc([N+](=O)[O-])cc2)Oc2cc(O)ccc21	0	0	0	0	16.0
C[C@@H]1CN([C@H](C)CO)C(=O)Cc2cc(NC(=O)c3ccncc3)ccc2O[C@H]1CN(C)CC1CC1	0	-	-	0	0
Cc1ccc(S(=O)(=O)N[C@@H]2CC[C@H](CC(=O)NCCCN(C)C)O[C@H]2CO)cc1	-	-	-	0	0
Cc1ccc(NC(=O)CSc2n[nH]c(N)n2)cc1S(=O)(=O)N1CCOCC1	0	0	0	44	0
CCCCn1c(N)c(N(CCC(C)C)C(=O)c2cccc(N3C(=O)c4ccccc4C3=O)c2)c(=O)[nH]c1=O	0	-	0	0	0
CC(=O)N1CCN(C(=O)c2cccc(S(=O)(=O)N3CCN(c4ccccc4)CC3)c2)CC1	0	0	0	0	0
COc1cc(/C=C2\CCCc3c2nc2ccccc2c3C(=O)O)cc(Br)c1O	0	0	0	20.9	0
Cc1ccc(NC(=S)N2CCC(NC(=O)c3ccc(C)cc3)CC2)cc1	0	0	-	0	0
Oc1c(Br)cc(Br)c2cccnc12	0	-	-	0	0
CC(=O)N1[C@@H]2c3ccc(/C=C/c4ccccc4)c(=O)n3C[C@H]1[C@H](CO)[C@H]2C(=O)N(C)C	0	-	-	0	0
CCOc1ccc(C(=O)N2CCN(c3cnn(-c4ccccc4)c(=O)c3Cl)CC2)cc1	0	0	0	44	0
c1ccc(-c2nnsc2-c2nc3ccccc3[nH]2)cc1	0	0	0	43	0
O=C(Nc1ccc(F)cc1F)c1cc2nc3c(c(C(F)(F)F)n2n1)CCCC3	-	0	0	-	-
Cc1ccccc1NC(=S)Nn1cnnc1	0	0	0	0	0
CC(C)S(=O)(=O)C1=NSC2=NC(=O)/C(=C\c3ccc(-c4cccc(C(=O)O)c4)o3)C(=N)N21	0	22.5	0	-	21.0
CNC(=O)C[C@H]1CC[C@H]2[C@H](COc3ccc(NC(=O)NC4CCCC4)cc3C(=O)N2C)O1	0	-	-	0	0
O=[N+]([O-])c1c(Nc2ccc(O)cc2)cc(Cl)c2nonc12	0	0	0	0	17.3
Cc1oc2c(c1C(=O)NCc1cccnc1)C(=O)c1ccccc1C2=O	-	21.9	-	-	-
O=C(O)CCN1C(=O)/C(=C\c2ccc(-c3nc4ccccc4s3)o2)SC1=S	-	91.7	-	-	-
C#CCOCCOCCOCCNc1nc(N2CCN(C(=O)CCCCCCCCCCNC(=O)Cn3cc(C[C@@H](C)O)nn3)CC2)nc(N2CCN(C(=O)CCCCCCCCCCNC(=O)[C@H](CO)n3cc(CCCSC)nn3)CC2)n1	0	0	-	0	19.5
O=C1C=C(N2CCOCC2)c2cccc3cccc1c23	0	-	-	0	-
COc1ccc(OC)c(NC(=O)COC(=O)c2cc3c(s2)CCC3)c1	0	0	0	0	0
COc1ccc(C(=O)C2CCN(CC(=O)Nc3cc(C)cc(C)c3)CC2)cc1	0	0	0	0	0
Cc1c(C(=O)N2CCOCC2)c(S(=O)(=O)Nc2ccccc2)c(C)n1C	0	0	0	0	19.4
COc1ccc(NC(=O)N(C)C[C@@H]2OCCCC[C@H](C)Oc3ccc(NS(=O)(=O)c4ccc(F)cc4)cc3C(=O)N([C@@H](C)CO)C[C@@H]2C)cc1	0	-	-	0	0
COCC(=O)N(C)C[C@H]1Oc2cc(C#C[C@H](C)O)ccc2S(=O)(=O)N([C@H](C)CO)C[C@H]1C	0	-	-	0	0
